Measured values gathered from unrelated publications.
Protocols differ between the studies behind these lines.
Target: TGF-beta receptor type-1 (TGFBR1, Homo sapiens, UniProt P36897)
Residues used in one study (P36897 34-503): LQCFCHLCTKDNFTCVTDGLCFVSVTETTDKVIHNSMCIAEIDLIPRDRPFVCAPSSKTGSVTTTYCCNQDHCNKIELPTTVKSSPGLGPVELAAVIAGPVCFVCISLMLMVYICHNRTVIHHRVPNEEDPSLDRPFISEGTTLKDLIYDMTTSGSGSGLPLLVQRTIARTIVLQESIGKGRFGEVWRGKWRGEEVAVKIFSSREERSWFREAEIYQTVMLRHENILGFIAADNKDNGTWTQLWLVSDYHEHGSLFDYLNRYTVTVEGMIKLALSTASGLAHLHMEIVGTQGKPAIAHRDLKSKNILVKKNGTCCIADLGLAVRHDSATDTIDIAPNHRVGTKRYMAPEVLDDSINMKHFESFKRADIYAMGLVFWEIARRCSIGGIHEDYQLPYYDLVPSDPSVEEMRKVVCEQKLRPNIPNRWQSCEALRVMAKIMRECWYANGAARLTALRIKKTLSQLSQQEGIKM

SMILES	observed	method	concentration	remaining binding [%]
O=C(NCCCN1CCOCC1)c1ccc(Nc2nccc(-c3cc4ccccc4s3)n2)cc1	binding	competition with immobilised ligand	1 µM	58
C[C@H]1CCN(c2nccc(-c3cnn4ncccc34)n2)C1	binding		1 µM	76
N#Cc1ccccc1CSc1nnc2c(n1)[nH]c1ccccc12	binding	competition with immobilised ligand	10 µM	100
COc1cnc(Nc2cccc(S(N)(=O)=O)c2)nc1N1CCN(c2ccccc2)CC1	binding	competition with immobilised ligand	1 µM	100
Cc1nc(Cc2cccc(C(F)(F)F)c2)sc1-c1ccc(C(N)=O)nc1	cell-free assay	competition with immobilised ligand	1 µM	90
Cc1cnc(Nc2ccc(C(=O)N3CCC(N4CCCC4)CC3)cc2)nc1-c1cc2ccccc2s1	binding	competition with immobilised ligand	1 µM	48
O=C(NCC1CCOCC1)c1n[nH]cc1NC(=O)c1c(F)cccc1F	binding	competition with immobilised ligand	1 µM	96
CNC(=O)[C@@H]1CC[C@@H](n2c(-c3ccc4cnccc4c3)nc3ccc(C(=O)NCc4cccc(C(N)=O)c4)cc32)C1	binding	competition with immobilised ligand	1 µM	88
CN([C@@H]1CCc2c(CC(=O)O)c3ccccc3n2C1)S(=O)(=O)c1ccc(F)cc1	cell-free assay	competition with immobilised ligand	1 µM	100
c1cnn2ncc(-c3ccnc(N4CCC45COC5)n3)c2c1	binding		1 µM	78
COc1ccc2c(c1)O[C@H](c1ccc(OC)c(OC)c1)C[C@@H]2NC(=O)C1(c2ccc3c(c2)OC(F)(F)O3)CC1	cell-free assay	competition with immobilised ligand	1 µM	100
C[C@@H](c1ccc(-n2cnc3c(N)ncnc32)cc1)N1CCc2nn(C)c(Cc3ccccc3)c2C1=O	binding	competition with immobilised ligand	0.1 µM	82
CN(c1nccc(-c2cnn3ncccc23)n1)C1CC1	binding		1 µM	32
O=C(Nc1cccnn1)N1CCC(=Cc2cccc(Oc3ccc(C(F)(F)F)cn3)c2)CC1	cell-free assay	competition with immobilised ligand	1 µM	61
N[C@H]1CCN(c2nccc(-c3cnn4ncccc34)n2)C1	binding		1 µM	100
COCCOc1nc(-c2ccc(Cl)nc2)nc2c1CN(C(=O)c1ncn3ccccc13)CC2	cell-free assay	competition with immobilised ligand	0.1 µM	100
CC(C)(C)c1ccc(-c2nc(CBr)nn2-c2cccc(O)c2)cc1	cell-free assay	competition with immobilised ligand	10 µM	90
CCOCCn1cc(C(=O)Nc2ccc(-n3nc(-c4cccnc4)cc3C(F)(F)F)cn2)ccc1=O	cell-free assay	competition with immobilised ligand	1 µM	100
CCN1CCN(Cc2ccc(C(=O)Nc3ccc(C)c(Oc4ccc5c(c4)CC(=O)N5)c3)cc2C(F)(F)F)CC1	binding	competition with immobilised ligand	1 µM	100
O=C(c1ccc(Nc2nccc(-c3cc4ccccc4s3)n2)cc1)N1CCC(N2CCCC2)CC1	binding	competition with immobilised ligand	1 µM	91
FC(F)(F)c1ccc2c(c1)nc(-c1cccnc1)n2C1CC1	cell-free assay	competition with immobilised ligand	1 µM	78
CC1CCCN1c1nccc(-c2cnn3ncccc23)n1 (stereo not shown)	binding		1 µM	100
CC(=O)Nc1c(C(C)=O)c(=O)n(C)c2nc(-c3ccc(Cl)cc3Cl)c(-c3ccc(Cl)cc3)cc12	cell-free assay	competition with immobilised ligand	1 µM	82
Cc1cnn2ncc(-c3ccnc(N(C)C)n3)c2c1	binding		1 µM	100
C[C@@H]1CN(c2ccc3ncc(-c4ccc5[nH]nc(C6CC6)c5c4)n3n2)C[C@H](C)O1	binding	competition with immobilised ligand	50 nM	100
